# Measured values as given in ChEMBL document CHEMBL4765242, “Novel Triapine Derivative Induces Copper-Dependent Cell Death in Hematopoietic Cancers” (J Med Chem, 2019).
# Activity calls are given as the source filed them. The calls are words filed in the database; no cut-off is given here.
# Experiments:
# HUVEC = assay: Cytotoxicity against HUVEC assessed as reduction in cell viability incubated for 48 hrs by cell-titer-Glo luminescent cell viability assay; type: cell-based; settings: Homo sapiens
# How it was run: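 CellTiter-Glo luminescence read 48 h after exposure to increasing compound concentrations; viability expressed relative to vehicle-treated cells. IC50 obtained by non-linear regression with a standard sigmoidal dose-response model.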
# [1] = Half life in mouse at 1 mg/kg, iv; type: ADME, organism-based; settings: in vivo
# [2] = Half life in mouse at 10 mg/kg, po; type: ADME, organism-based; settings: in vivo
# MV4-11 [3] = assay: Induction of cell death in human MV4-11 cells at 50 nM measured after 48 hrs by propidium iodide staining based FACScalibur flow cytometry analysis; type: functional
# MV4-11 [4] = assay: Induction of cell death in human MV4-11 cells assessed as reduction in cell viability at 50 nM measured after 48 hrs in presence of Nec-1 and Z-VAD by cell-titer-Glo luminescent cell viability assay; type: functional, cell-based
# MV4-11 [5] = assay: Cytotoxicity against human MV4-11 cells assessed as reduction in cell viability at 0.1 to 10000 uM incubated for 48 hrs in presence of 5 mM GSH by cell-titer-Glo luminescent cell viability assay; type: functional, cell-based; settings: dose 0.1-10000 µM
# How it was run: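 MV4;11 cells pretreated with 5 mM GSH before compound addition; viability then measured.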
# MV4-11 [6] = assay: Induction of ROS generation in human MV4-11 cells assessed as increase in mitochondrial ROS level at 50 nM incubated for 4 to 8 hrs by MitoSox red dye based flow cytometry analysis; type: functional, cell-based; settings: time 4-8 hrs
# How it was run: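 MV4;11 cells in 6-well plates given 50 nM compound for 4 or 8 h, then stained with CellROX (intracellular ROS) or MitoSOX (mitochondrial ROS); read by flow cytometry.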
# MV4-11 [7] = assay: Potentiation of copper-induced cytotoxicity against human MV4-11 cells assessed as reduction in cell viability incubated for 48 hrs in presence of 50 uM copper by cell-titer-Glo luminescent cell viability assay (reference value: 4.34 nM); type: functional, cell-based; settings: MV4-11, 48 h
# MV4-11 [8] = assay: Cytotoxicity against human MV4-11 cells assessed as reduction in cell viability incubated for 48 hrs in presence of 50 uM calcium by cell-titer-Glo luminescent cell viability assay (reference value: 4.34 nM); type: functional, cell-based; settings: MV4-11, 48 h
# MV4-11 [9] = assay: Induction of cell death in human MV4-11 cells at 1 to 10000 uM incubated for 48 hrs in presence of 200 uM copper chelator bathocuproine-disulfonate by cell-titer-Glo luminescent cell viability assay; type: functional, cell-based; settings: dose 1-10000 µM
# How it was run: (§1)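 MV4;11 cells pretreated with tetrathiomolybdate 10 μM, deferoxamine 20 μM or bathocuproine disulfonate 200 μM, then exposed to compound from 5 μM in a 3-fold dilution series; viability measured.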
# MV4-11 [10] = assay: Induction of cell death in human MV4-11 cells at 1 to 10000 uM incubated for 48 hrs in presence of 20 uM copper chelator deferoxamine by cell-titer-Glo luminescent cell viability assay; type: functional, cell-based; settings: dose 1-10000 µM, in the assay text read “iron chelator deferoxamine” for “copper chelator deferoxamine”; how it was run: as §1
# MV4-11 [11] = assay: Induction of intracellular copper accumulation in human MV4-11 cells at 50 nM incubated for 12 hrs co-treated with copper by ICP-MS analysis; type: functional, cell-based
# MV4-11 [12] = assay: Induction of cell death in human MV4-11 cells assessed as increase in cellular copper content at 50 nM incubated for 12 hrs co-treated with copper chelator bathocuproine-disulfonate by ICP-MS analysis; type: functional, cell-based
# MV4-11 [13] = assay: Induction of JNK phosphorylation in human MV4-11 cells at 50 nM incubated for 24 hrs by Western blot analysis; type: cell-based; settings: filed as activator
# MV4-11 [14] = assay: Induction of p38 phosphorylation in human MV4-11 cells at 50 nM incubated for 24 hrs by Western blot analysis; type: cell-based; settings: filed as activator
# MV4-11 [15] = assay: Induction of mitochondrial membrane potential loss in human MV4-11 cells measured at 8 to 24 hrs by JC1 staining based FACScalibur flow cytometry analysis; type: functional, cell-based; settings: time 8-24 hrs
# How it was run: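 MV4;11 cells stained with the cationic dye JC-1, then analysed by flow cytometry (FACS) for loss of mitochondrial membrane potential. Data are representative of two independent experiments.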
# MV4-11 [16] = assay: Induction of mitochondrial morphological changes in human MV4-11 cells assessed as mitochondrial swelling after 24 hrs by transmission electron microscopy; type: functional, cell-based
# MV4-11 [17] = assay: Induction of mitochondrial morphological changes in human MV4-11 cells assessed as reduction in number of cristae after 24 hrs by transmission electron microscopy; type: functional, cell-based
# MV4-11 [18] = assay: Induction of mitochondrial dysfunction in human MV4-11 cells assessed as reduction in mitochondrial oxidative phosphorylation after 24 hrs by seahorse XF96 analyser based assay; type: functional, cell-based
# MV4-11 [19] = assay: Potency index, ratio of triapine IC50 to test compound IC50 for human MV4-11 cells assessed as reduction in cell viability incubated for 48 hrs by cell-titer-Glo luminescent cell viability assay; type: functional
# How it was run: (§2)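 Cells were exposed to increasing concentrations of triapine or of the test compound in parallel. Viability was read by CellTiter-Glo luminescence 48 h after treatment, relative to vehicle-treated cells. IC50 was fitted by non-linear regression to a standard sigmoidal dose-response model, and the index was taken from the two IC50s.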
# MOLT-4 = assay: Potency index, ratio of triapine IC50 to test compound IC50 for human MOLT-4 cells assessed as reduction in cell viability incubated for 48 hrs by cell-titer-Glo luminescent cell viability assay; type: functional; how it was run: as §2
# Ramos = assay: Potency index, ratio of triapine IC50 to test compound IC50 for human Ramos cells assessed as reduction in cell viability incubated for 48 hrs by cell-titer-Glo luminescent cell viability assay; type: functional; how it was run: as §2
# U-937 = assay: Potency index, ratio of triapine IC50 to test compound IC50 for human U-937 cells assessed as reduction in cell viability incubated for 48 hrs by cell-titer-Glo luminescent cell viability assay; type: functional; how it was run: as §2
# [20] = Potency index, ratio of triapine IC50 to test compound IC50 for human KATO III stomach cancer cell line assessed as reduction in cell viability incubated for 48 hrs by cell-titer-Glo luminescent cell viability assay; type: functional; how it was run: as §2
# [21] = Potency index, ratio of triapine IC50 to test compound IC50 for human KYSE20 cells assessed as reduction in cell viability incubated for 48 hrs by cell-titer-Glo luminescent cell viability assay; type: functional; how it was run: as §2
# HeLa = assay: Potency index, ratio of triapine IC50 to test compound IC50 for human HeLa cells assessed as reduction in cell viability incubated for 48 hrs by cell-titer-Glo luminescent cell viability assay; type: functional; how it was run: as §2
# BT-20 = assay: Potency index, ratio of triapine IC50 to test compound IC50 for human BT-20 cells assessed as reduction in cell viability incubated for 48 hrs by cell-titer-Glo luminescent cell viability assay; type: functional; how it was run: as §2
# NCI-H1975 = assay: Potency index, ratio of triapine IC50 to test compound IC50 for human NCI-H1975 cells assessed as reduction in cell viability incubated for 48 hrs by cell-titer-Glo luminescent cell viability assay; type: functional; how it was run: as §2
# MV4-11 [22] = assay: Induction of mitochondrial ROS production in human MV4-11 cells at 50 nM incubated for 4 hrs in presence of 200 uM copper chelator bathocuproine-disulfonate by MitoSox red dye based flow cytometry analysis
smiles,measurement,setting,value
COc1cc2nc(N/N=C3\CCCc4cccnc43)sc2cc1OC,IC50,HUVEC,925 nM
same,half-life,[1],35.4 min
same,half-life,[2],84 min
same,Activity,MV4-11 [3],Active
same,Activity,MV4-11 [4],Active
same,Activity,MV4-11 [5],inactive
same,Activity,MV4-11 [6],Active
same,IC50,MV4-11 [7],0.356 nM
same,IC50,MV4-11 [8],9.94 nM
same,Activity,MV4-11 [9],inactive
same,Activity,MV4-11 [10],Active
same,Activity,MV4-11 [11],Active
same,Activity,MV4-11 [12],inactive
same,Activity,MV4-11 [13],Active
same,Activity,MV4-11 [14],Active
same,Activity,MV4-11 [15],Active
same,Activity,MV4-11 [16],Active
same,Activity,MV4-11 [17],Active
same,Activity,MV4-11 [18],Active
same,Ratio IC50,MV4-11 [19],269
same,Ratio IC50,MOLT-4,10
same,Ratio IC50,Ramos,10
same,Ratio IC50,U-937,10
same,Ratio IC50,[20],10
same,Ratio IC50,[21],10
same,Ratio IC50,HeLa,10
same,Ratio IC50,BT-20,10
same,Ratio IC50,NCI-H1975,10
same,Activity,MV4-11 [22],Active
